# Test results published in ChEMBL document CHEMBL2040770, “Finger loop inhibitors of the HCV NS5b polymerase. Part II. Optimization of tetracyclic indole-based macrocycle leading to the discovery of TMC647055” (Bioorg Med Chem Lett, 2012).
# Columns and labels:
# Hepatitis C virus = assay: Antiviral activity against Hepatitic C virus genotype 1b clone ET infected in human Huh7 replicon cells after 72 hrs by luciferase reporter gene assay; format: functional, organism-based, Hepacivirus hominis; conditions: Huh-7, 72 h
# [1] = Clearance in Sprague-Dawley rat at 2 mg/kg, iv and 10 mg/kg, po; format: ADME, organism-based; conditions: in vivo
# Procedure, shortened: (§1)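 Male Sprague–Dawley rats (n = 3) given a single iv dose of 2 mg/kg in PEG400/saline 70:30 and a single oral dose of 10 mg/kg in PEG400/2% vitamin E-TPGS. Plasma kinetics were followed to give plasma clearance, Cmax and oral bioavailability.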
# [2] = Drug uptake in Sprague-Dawley rat liver at 10 mg/kg, po measured after 7 hrs; format: ADME, organism-based; parameters: dose 10 mg/kg, route oral; conditions: read-out: Drug uptake
# Procedure, shortened: (§2)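 Male Sprague–Dawley rats (n = 3) received a single oral dose of 10 mg/kg in PEG400/2% vitamin E-TPGS. Liver concentration was measured 7 h post-dosing, and the liver/plasma concentration ratio was taken at that same 7 h time point.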
# [3] = Ratio of drug uptake in Sprague-Dawley rat liver to plasma at 10 mg/kg, po measured after 7 hrs; format: ADME, organism-based; parameters: dose 10 mg/kg, route oral; procedure, shortened: as §2
# [4] = Oral bioavailability in Sprague-Dawley rat at 10 mg/kg; format: ADME, organism-based; conditions: in vivo; procedure, shortened: as §1
# [5] = Selectivity index, ratio of CC50 for human Huh7 cells to EC50 for Hepatitic C virus genotype 1b clone ET; format: toxicity, cell-based, Huh-7; conditions: read-out: Ratio CC50/EC50
# Procedure, shortened: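 Selectivity index computed in Huh-7 cells as CC50/EC50.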
# [6] = Metabolic stability in rat liver microsomes assessed as compound metabolized at 5 uM after 15 mins; format: ADME, Microsome; conditions: read-out: Drug metabolism
# Procedure, shortened: (§3)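 Rat or human liver microsomes incubated with compound at 5 µM for 15 min. Stability is given as % of compound metabolized.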
# [7] = Metabolic stability in human liver microsomes assessed as compound metabolized at 5 uM after 15 mins; format: ADME, Microsome; conditions: read-out: Drug metabolism; procedure, shortened: as §3
# [8] = Cmax in Sprague-Dawley rat at 10 mg/kg, po; format: ADME, organism-based; parameters: dose 10 mg/kg, route oral; conditions: in vivo; procedure, shortened: as §1
# [9] = AUC (0 to infinity) in dog at 10 mg/kg, po; format: ADME, organism-based, Canis lupus familiaris; parameters: time infinity, dose 10 mg/kg, route oral; conditions: plasma
# Procedure, shortened: (§4)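 Dogs given a single oral dose of 10 mg/kg. Peak plasma concentration and plasma AUC extrapolated to infinity were determined, reported in µM and µM h.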
# Canis familiaris = assay: Volume of distribution at steady state in dog at 10 mg/kg, po; format: ADME, organism-based, Canis lupus familiaris; parameters: dose 10 mg/kg, route oral; conditions: in vivo
# [10] = Cmax in dog at 10 mg/kg, po; format: ADME, organism-based, Canis lupus familiaris; parameters: dose 10 mg/kg, route oral; conditions: in vivo; procedure, shortened: as §4
# [11] = Inhibition of cytochrome P450; format: ADME
# Rattus norvegicus = species on record: Rattus norvegicus; assay: Drug metabolism in Sprague-Dawley rat assessed as reactive acyl glucuronides formation; format: ADME, organism-based; conditions: in vivo
# [12] = Oral bioavailability in dog at 10 mg/kg; format: ADME, organism-based, Canis lupus familiaris; conditions: in vivo
# [13] = Plasma clearance in dog at 10 mg/kg, po; format: ADME, organism-based, Canis lupus familiaris; parameters: dose 10 mg/kg, route oral
SMILES,EC50 (Hepatitis C virus),clearance [1],concentration at 7 h [2],Kp at 7 h [3],bioavailability [4],selectivity ratio [5],"metabolised at 0.25 h, 5 µM [6]","metabolised at 0.25 h, 5 µM [7]",further results
CN1CCOCCN(C)S(=O)(=O)NC(=O)c2ccc3c(C4CCCCC4)c(n(C)c3c2)-c2ccccc2OCC1=O,190 nM,128 mL/min/kg,1720 ng/mL,64,21%,–,–,–,–
COc1ccc2c(c1)C=C1Cn3c-2c(C2CCCCC2)c2ccc(cc23)C(=O)NS(=O)(=O)N(C)CCCCCCN(C)C1=O,160 nM,–,–,–,–,150,46%,99%,–
COc1ccc2c(c1)C=C1Cn3c-2c(C2CCCCC2)c2ccc(cc23)C(=O)NS(=O)(=O)N(C)CCCCN(C)C1=O,82 nM,40 mL/min/kg,5000 ng/mL,23,76%,> 330,26%,56%,Cmax [8]: 800 ng/mL
COc1ccc2c(c1)C=C1Cn3c-2c(C2CCCCC2)c2ccc(cc23)C(=O)NS(=O)(=O)N(C)CCCN(C)C1=O,680 nM,–,–,–,–,72,28%,18%,–
COc1ccc2c(c1)C=C1Cn3c-2c(C2CCCCC2)c2ccc(cc23)C(=O)NS(=O)(=O)NCCN(C)CCNC1=O,470 nM,–,–,–,–,> 68,23%,7%,–
COc1ccc2c(c1)C=C1Cn3c-2c(C2CCCCC2)c2ccc(cc23)C(=O)NS(=O)(=O)N(C)CCCCCNC1=O,130 nM,70 mL/min/kg,6320 ng/mL,341,6%,> 400,27%,32%,Cmax [8]: 30 ng/mL
COc1ccc2c(c1)C=C1Cn3c-2c(C2CCCCC2)c2ccc(cc23)C(=O)NS(=O)(=O)N(C)CCN(C)CCNC1=O,550 nM,–,–,–,–,> 58,–,–,–
COc1ccc2c(c1)C=C1Cn3c-2c(C2CCCCC2)c2ccc(cc23)C(=O)NS(=O)(=O)N2CCN(CCNC1=O)CC2,860 nM,–,–,–,–,> 40,16%,10%,–
CN1CCOCCN(C)S(=O)(=O)NC(=O)c2ccc3c(C4CCCCC4)c4n(c3c2)CC(=Cc2cc(Cl)ccc2-4)C1=O,280 nM,–,–,–,–,150,22%,16%,–
CN1CCOCCN(C)S(=O)(=O)NC(=O)c2ccc3c(C4CCCCC4)c4n(c3c2)CC(=Cc2cc(F)ccc2-4)C1=O,72 nM,61.7 mL/min/kg,6560 ng/mL,62,52%,> 250,37%,38%,Cmax [8]: 272 ng/mL
CN1CCCCN(C)S(=O)(=O)NC(=O)c2ccc3c(C4CCCCC4)c4n(c3c2)CC(=Cc2ccc(Cl)cc2-4)C1=O,14500 nM,–,–,–,–,> 2,30%,29%,–
COc1ccc2c(c1)C=C1Cn3c-2c(C2CCCCC2)c2ccc(cc23)C(=O)NS(=O)(=O)N(C)CCCCNC1=O,912 nM,–,–,–,–,> 40,13%,20%,–
COc1ccc2c(c1)C=C1Cn3c-2c(C2CCCCC2)c2ccc(cc23)C(=O)NS(=O)(=O)NCCCCN(C)C1=O,550 nM,–,–,–,–,> 58,25%,27%,–
COc1ccc2c(c1)C=C1Cn3c-2c(C2CCCCC2)c2ccc(cc23)C(=O)NS(=O)(=O)N(C)CCN2CCN(CC2)C1=O,180 nM,157 mL/min/kg,299 ng/mL,108,3%,> 170,17%,26%,Cmax [8]: 6 ng/mL
COc1ccc2c(c1)C=C1Cn3c-2c(C2CCCCC2)c2ccc(cc23)C(=O)NS(=O)(=O)N(C(C)C)CCCCN(C)C1=O,330 nM,–,–,–,–,> 100,12%,80%,–
COc1ccc2c(c1)C1C[C@]13Cn1c-2c(C2CCCCC2)c2ccc(cc21)C(=O)NS(=O)(=O)N(C)CCOCCN(C)C3=O (stereo not given in full),40 nM,86.7 mL/min/kg,3200 ng/mL,38,51%,–,72%,95%,–
COc1ccc2c(c1)C1C[C@@]13Cn1c-2c(C2CCCCC2)c2ccc(cc21)C(=O)NS(=O)(=O)N(C)CCOCCN(C)C3=O (stereo not given in full),800 nM,–,–,–,–,–,–,–,–
COc1ccc2c(c1)C[C@@H]1Cn3c-2c(C2CCCCC2)c2ccc(cc23)C(=O)NS(=O)(=O)N(C)CCOCCN(C)C1=O,–,53.3 mL/min/kg,898 ng/mL,22,15%,–,42%,63%,–
CCN(CC)C1CCN(C(=O)Cn2c(-c3ccc(Cl)cc3)c(C3CCCCC3)c3ccc(C(=O)O)cc32)CC1,127 nM,–,–,–,–,–,–,–,–
COc1ccc2c(c1)C=C1Cn3c-2c(C2CCCCC2)c2ccc(cc23)C(=O)NS(=O)(=O)N(C)CCOCCN(C)C1=O [TMC-647055],82 nM,53.3 mL/min/kg,7800 ng/mL,46,> 66%,> 300,30%,35%,Cmax [8]: 440 ng/mL; AUC(0-inf) [9]: 25.8 µM·h; Vdss (Canis familiaris): 0.32 L/kg; Cmax [10]: 10.2 µM; inhibition (INH) [11]: Not Active; Drug metabolism (Rattus norvegicus): Not Active; bioavailability [12]: 87%; CL/F [13]: 9 mL/min/kg
